From ChEMBL document CHEMBL5058577, “EUbOPEN Chemogenomics Library 2 (Multiplex)” (2022)

Test system: U2OS
Assay: Multiplex assay against U2OS
Type: toxicity, cell-based
Conditions: human
Summary of the method: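 Cells were classed with CellPathfinder machine-learning gating, first as Hoechst high-intensity objects or normal cells, then (normal cells) as healthy, pyknosed or fragmented nuclei, and finally (pyknosed cells) as mitotic or apoptotic. Staining of live cells at seeding used Hoechst33342, BioTracker Green Microtubule Cytoskeleton Dye, MitoTracker Red and Annexin V Alexa Fluor 680, with imaging on a CQ1 microscope at 37°C and 5% CO2 after compound addition. Tubulin, mitochondrial-mass and membrane-permeability phenotypes are per cents of healthy-nucleus cells.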

[1] = 12 h, 1 µM, compound concentration 1 uM, replicate 1
[2] = 12 h, 1 µM, compound concentration 1 uM, replicate 2
[3] = 12 h, 10 µM, compound concentration 10 uM, replicate 1
[4] = 12 h, 10 µM, compound concentration 10 uM, replicate 2
[5] = 24 h, 1 µM, compound concentration 1 uM, replicate 1
[6] = 24 h, 1 µM, compound concentration 1 uM, replicate 2
[7] = 24 h, 10 µM, compound concentration 10 uM, replicate 1
[8] = 24 h, 10 µM, compound concentration 10 uM, replicate 2
[9] = 48 h, 1 µM, compound concentration 1 uM, replicate 1
[10] = 48 h, 1 µM, compound concentration 1 uM, replicate 2
[11] = 48 h, 10 µM, compound concentration 10 uM, replicate 1
[12] = 48 h, 10 µM, compound concentration 10 uM, replicate 2

Cc1ccccc1C(=O)Nc1ccc(C(=O)N2CCCC(N(C)C)c3ccccc32)cc1.Cl (centres undefined)
Population Apoptotic (%) [1]: 91% | Population Fragmented Nuclei (%) [1]: 20% | Population Healthy Nuclei (%) [1]: 70% | Population Hoechst High Intensity Objects (%) [1]: 1% | Population Membrane Permeable-Phenotype (%) [1]: 5% | Population Mitochondria Different-Phenotype (%) [1]: 3% | Population Mitotic Cells (%) [1]: 8% | Population Normal (%) [1]: 98% | Population Pyknosed Nuclei (%) [1]: 8% | Population Tubulin-Different-Phenotype (%) [1]: 4% | Total Cell Count [1]: 282 | Population Apoptotic (%) [2]: 77% | Population Fragmented Nuclei (%) [2]: 14% | Population Healthy Nuclei (%) [2]: 79% | Population Membrane Permeable-Phenotype (%) [2]: 4% | Population Mitochondria Different-Phenotype (%) [2]: 5% | Population Mitotic Cells (%) [2]: 22% | Population Pyknosed Nuclei (%) [2]: 5% | Population Tubulin-Different-Phenotype (%) [2]: 1% | Total Cell Count [2]: 157 | Population Apoptotic (%) [3]: 59% | Population Fragmented Nuclei (%) [3]: 18% | Population Healthy Nuclei (%) [3]: 55% | Population Hoechst High Intensity Objects (%) [3]: 4% | Population Membrane Permeable-Phenotype (%) [3]: 14% | Population Mitochondria Different-Phenotype (%) [3]: 11% | Population Mitotic Cells (%) [3]: 40% | Population Normal (%) [3]: 95% | Population Pyknosed Nuclei (%) [3]: 25% | Population Tubulin-Different-Phenotype (%) [3]: 8% | Total Cell Count [3]: 213 | Population Apoptotic (%) [4]: 56% | Population Healthy Nuclei (%) [4]: 62% | Population Hoechst High Intensity Objects (%) [4]: 1% | Population Membrane Permeable-Phenotype (%) [4]: 15% | Population Mitochondria Different-Phenotype (%) [4]: 25% | Population Mitotic Cells (%) [4]: 43% | Population Normal (%) [4]: 98% | Population Pyknosed Nuclei (%) [4]: 19% | Population Tubulin-Different-Phenotype (%) [4]: 15% | Total Cell Count [4]: 83 | Population Apoptotic (%) [5]: 88% | Population Fragmented Nuclei (%) [5]: 18% | Population Healthy Nuclei (%) [5]: 70% | Population Hoechst High Intensity Objects (%) [5]: 0% | Population Membrane Permeable-Phenotype (%) [5]: 6% | Population Mitochondria Different-Phenotype (%) [5]: 3% | Population Mitotic Cells (%) [5]: 11% | Population Normal (%) [5]: 99% | Population Pyknosed Nuclei (%) [5]: 10% | Population Tubulin-Different-Phenotype (%) [5]: 4% | Total Cell Count [5]: 333 | Population Apoptotic (%) [6]: 66% | Population Fragmented Nuclei (%) [6]: 13% | Population Healthy Nuclei (%) [6]: 77% | Population Hoechst High Intensity Objects (%) [6]: 1% | Population Membrane Permeable-Phenotype (%) [6]: 5% | Population Mitochondria Different-Phenotype (%) [6]: 4% | Population Mitotic Cells (%) [6]: 33% | Population Normal (%) [6]: 98% | Population Pyknosed Nuclei (%) [6]: 9% | Population Tubulin-Different-Phenotype (%) [6]: 3% | Total Cell Count [6]: 192 | Population Apoptotic (%) [7]: 71% | Population Fragmented Nuclei (%) [7]: 16% | Population Healthy Nuclei (%) [7]: 51% | Population Hoechst High Intensity Objects (%) [7]: 4% | Population Membrane Permeable-Phenotype (%) [7]: 16% | Population Mitochondria Different-Phenotype (%) [7]: 14% | Population Mitotic Cells (%) [7]: 28% | Population Normal (%) [7]: 95% | Population Pyknosed Nuclei (%) [7]: 31% | Population Tubulin-Different-Phenotype (%) [7]: 6% | Total Cell Count [7]: 211 | Population Apoptotic (%) [8]: 46% | Population Fragmented Nuclei (%) [8]: 27% | Population Healthy Nuclei (%) [8]: 53% | Population Hoechst High Intensity Objects (%) [8]: 5% | Population Membrane Permeable-Phenotype (%) [8]: 18% | Population Mitochondria Different-Phenotype (%) [8]: 18% | Population Mitotic Cells (%) [8]: 53% | Population Normal (%) [8]: 94% | Population Pyknosed Nuclei (%) [8]: 18% | Population Tubulin-Different-Phenotype (%) [8]: 18% | Total Cell Count [8]: 73 | Population Apoptotic (%) [9]: 85% | Population Fragmented Nuclei (%) [9]: 14% | Population Healthy Nuclei (%) [9]: 71% | Population Hoechst High Intensity Objects (%) [9]: 1% | Population Membrane Permeable-Phenotype (%) [9]: 5% | Population Mitochondria Different-Phenotype (%) [9]: 3% | Population Mitotic Cells (%) [9]: 14% | Population Normal (%) [9]: 98% | Population Pyknosed Nuclei (%) [9]: 13% | Population Tubulin-Different-Phenotype (%) [9]: 3% | Total Cell Count [9]: 414 | Population Apoptotic (%) [10]: 83% | Population Fragmented Nuclei (%) [10]: 15% | Population Healthy Nuclei (%) [10]: 72% | Population Membrane Permeable-Phenotype (%) [10]: 7% | Population Mitochondria Different-Phenotype (%) [10]: 5% | Population Mitotic Cells (%) [10]: 16% | Population Pyknosed Nuclei (%) [10]: 12% | Population Tubulin-Different-Phenotype (%) [10]: 4% | Total Cell Count [10]: 248 | Population Apoptotic (%) [11]: 71% | Population Fragmented Nuclei (%) [11]: 28% | Population Healthy Nuclei (%) [11]: 43% | Population Hoechst High Intensity Objects (%) [11]: 8% | Population Membrane Permeable-Phenotype (%) [11]: 17% | Population Mitochondria Different-Phenotype (%) [11]: 8% | Population Mitotic Cells (%) [11]: 28% | Population Normal (%) [11]: 91% | Population Pyknosed Nuclei (%) [11]: 28% | Population Tubulin-Different-Phenotype (%) [11]: 7% | Total Cell Count [11]: 206 | Population Apoptotic (%) [12]: 84% | Population Healthy Nuclei (%) [12]: 42% | Population Membrane Permeable-Phenotype (%) [12]: 11% | Population Mitochondria Different-Phenotype (%) [12]: 30% | Population Mitotic Cells (%) [12]: 16% | Population Pyknosed Nuclei (%) [12]: 29% | Population Tubulin-Different-Phenotype (%) [12]: 13% | Total Cell Count [12]: 93
